We go through two molecules from ChEMBL document CHEMBL1177762, “Identification of a sulfonamide series of CCR2 antagonists” (Bioorg Med Chem Lett, 2010).

Data set [1] is described as follows: Lipophilicity, log D of the compound. The format is physicochemical. The conditions noted are these: octanol/water.
For data set [2], the target named is T1, C-C chemokine receptor type 2 (Homo sapiens, UniProt P41597). The experiment in a line: Antagonist activity at human CCR2 expressed in CHO cells assessed as inhibition of MCP1-induced [35S]-GTPgammaS binding after 3 hrs. The format is functional, cell-based. For orientation: Binding of GTPγS marks nucleotide exchange on a G protein.
Target sequence in this assay (P41597 whole entry): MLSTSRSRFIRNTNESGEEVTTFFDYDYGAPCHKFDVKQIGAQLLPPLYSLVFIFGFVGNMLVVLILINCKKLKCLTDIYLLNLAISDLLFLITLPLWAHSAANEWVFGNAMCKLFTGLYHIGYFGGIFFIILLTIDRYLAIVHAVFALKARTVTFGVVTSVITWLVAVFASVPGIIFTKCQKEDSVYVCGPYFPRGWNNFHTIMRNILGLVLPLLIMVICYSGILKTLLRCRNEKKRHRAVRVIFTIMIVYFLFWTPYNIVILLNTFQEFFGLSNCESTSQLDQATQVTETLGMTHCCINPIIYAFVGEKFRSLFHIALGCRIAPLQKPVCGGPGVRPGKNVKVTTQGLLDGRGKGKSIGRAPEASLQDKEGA
Data set [3] has as its target T2, C-C chemokine receptor type 4 (Homo sapiens, UniProt P51679).
T2 sequence (P51679 whole entry): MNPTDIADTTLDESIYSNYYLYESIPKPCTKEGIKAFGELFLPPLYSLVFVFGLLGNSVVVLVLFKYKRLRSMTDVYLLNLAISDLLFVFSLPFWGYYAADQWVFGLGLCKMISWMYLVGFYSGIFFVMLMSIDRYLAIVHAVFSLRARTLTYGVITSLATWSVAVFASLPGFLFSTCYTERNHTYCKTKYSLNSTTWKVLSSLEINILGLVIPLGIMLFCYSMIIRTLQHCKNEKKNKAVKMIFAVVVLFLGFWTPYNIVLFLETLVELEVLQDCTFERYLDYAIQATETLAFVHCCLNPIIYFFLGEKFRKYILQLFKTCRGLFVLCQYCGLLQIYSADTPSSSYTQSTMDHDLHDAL
The experiment in a line: Antagonist activity at CCR4. In kind it is functional.

Data set [4] deals with Voltage-gated inwardly rectifying potassium channel KCNH2 (Homo sapiens, UniProt Q12809). The data set is described as follows: Binding affinity to human ERG by fluorescence-polarization binding assay.
For data set [5], the target named is Cytochrome P450 2C19 (Homo sapiens, UniProt P33261). The experiment in a line: Inhibition of CYP2C19. The format is ADME.
Data set [6] in a line: Clearance in rat. The conditions noted are these: in vivo. In kind it is ADME, organism-based.
For data set [7], the target named is T1, C-C chemokine receptor type 2. The data set is described as follows: Antagonist activity at CCR2 in human THP1 cells assessed as inhibition of CCL2-induced chemotaxis at 1 uM in presence of 1% human serum. In kind it is functional, cell-based. The conditions noted are these: THP-1. The essentials:
(§1)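 Boyden chamber (48-well) chemotaxis of THP-1 cells stimulated with CCL2. Foetal bovine serum or human serum was added to the assay buffer.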
Target sequence in this assay (P41597 whole entry, looked up): as the sequence (P41597 whole entry) above

Data set [8] concerns the target Cytochrome P450 3A4 (Homo sapiens, UniProt P08684). The data set is described as follows: Inhibition of CYP3A4. In kind it is ADME.
The nature of data set [9]: Half life in iv dosed in rat. The format is ADME, organism-based. To be noted: in vivo.
Data set [10] in a line: Half life in po dosed in rat. The format is ADME, organism-based. To be noted: in vivo.
The nature of data set [11]: Oral bioavailability in rat. In kind it is ADME, organism-based. The conditions noted are these: in vivo.
Data set [12] addresses T1, C-C chemokine receptor type 2. The data set is described as follows: Antagonist activity at CCR2 in human THP1 cells assessed as inhibition of CCL2-induced chemotaxis at 1 uM in presence of 0.1% human serum. The format is functional, cell-based. To be noted: THP-1. The method, boiled down:
as §1
Target sequence in this assay (P41597 whole entry, looked up): as the sequence (P41597 whole entry) above

The target is the same in data set [13]. The experiment in a line: Inhibition of CCR2-mediated chemotaxis in human THP1 cells assessed as half life of reversibility at 10 uM after assay buffer exchange. The format is cell-based. The conditions noted are these: THP-1. The essentials: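 THP-1 cells were preincubated with compound at 10 µM for 30 min. The assay buffer was then exchanged and CCL2-driven chemotaxis was stimulated periodically to generate a reversibility curve. The half-life of reversibility was taken from this curve.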
Target sequence in this assay (P41597 whole entry, looked up): as the sequence (P41597 whole entry) above

Data set [14] concerns the target Cytochrome P450 2D6 (Homo sapiens, UniProt P10635). The experiment in a line: Inhibition of CYP2D6. The format is ADME.
Data set [15] is filed under the species Rattus norvegicus. The data set is described as follows: Volume of distribution in rat. The conditions noted are these: in vivo. The format is ADME, organism-based.
The target of data set [16] is C-C chemokine receptor type 5 (Homo sapiens, UniProt P51681). The experiment in a line: Antagonist activity at CCR5. In kind it is functional.
Data set [17] has as its target Cytochrome P450 2C9 (Homo sapiens, UniProt P11712). The experiment in a line: Inhibition of CYP2C9. The format is ADME.
For data set [18], the target named is T3, Cytochrome P450 1A2 (Homo sapiens, UniProt P05177).
T3 sequence (P05177 whole entry): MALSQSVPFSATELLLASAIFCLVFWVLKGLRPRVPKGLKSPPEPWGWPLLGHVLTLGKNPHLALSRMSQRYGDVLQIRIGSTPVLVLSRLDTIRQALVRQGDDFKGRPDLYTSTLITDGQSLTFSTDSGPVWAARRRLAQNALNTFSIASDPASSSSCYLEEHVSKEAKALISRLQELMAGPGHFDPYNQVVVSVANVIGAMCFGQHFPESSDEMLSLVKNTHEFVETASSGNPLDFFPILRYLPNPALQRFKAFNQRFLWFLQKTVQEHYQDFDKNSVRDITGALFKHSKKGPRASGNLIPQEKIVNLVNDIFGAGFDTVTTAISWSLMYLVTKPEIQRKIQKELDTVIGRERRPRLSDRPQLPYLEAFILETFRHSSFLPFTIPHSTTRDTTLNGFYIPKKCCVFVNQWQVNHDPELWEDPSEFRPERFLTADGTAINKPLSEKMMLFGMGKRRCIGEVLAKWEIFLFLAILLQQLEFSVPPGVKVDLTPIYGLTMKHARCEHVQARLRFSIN
The experiment in a line: Inhibition of CYP1A2. The format is ADME.

Data set [19] addresses T4, Albumin (Homo sapiens, UniProt P02768). The experiment in a line: Binding affinity to immobilised human serum albumin by chromatographic analysis. To be noted: isolated protein. In kind it is ADME.
In data set [20] the target is T4, Albumin. The data set is described as follows: Binding affinity to immobilised human serum albumin by ultrafiltration and biacore method. The format is ADME. The conditions noted are these: isolated protein. On the technique in general: SPR reads the build-up and loss of mass on a sensor chip optically.

A value given as a limit tells only on which side of the number the result lay.

T4 sequence (P02768 whole entry): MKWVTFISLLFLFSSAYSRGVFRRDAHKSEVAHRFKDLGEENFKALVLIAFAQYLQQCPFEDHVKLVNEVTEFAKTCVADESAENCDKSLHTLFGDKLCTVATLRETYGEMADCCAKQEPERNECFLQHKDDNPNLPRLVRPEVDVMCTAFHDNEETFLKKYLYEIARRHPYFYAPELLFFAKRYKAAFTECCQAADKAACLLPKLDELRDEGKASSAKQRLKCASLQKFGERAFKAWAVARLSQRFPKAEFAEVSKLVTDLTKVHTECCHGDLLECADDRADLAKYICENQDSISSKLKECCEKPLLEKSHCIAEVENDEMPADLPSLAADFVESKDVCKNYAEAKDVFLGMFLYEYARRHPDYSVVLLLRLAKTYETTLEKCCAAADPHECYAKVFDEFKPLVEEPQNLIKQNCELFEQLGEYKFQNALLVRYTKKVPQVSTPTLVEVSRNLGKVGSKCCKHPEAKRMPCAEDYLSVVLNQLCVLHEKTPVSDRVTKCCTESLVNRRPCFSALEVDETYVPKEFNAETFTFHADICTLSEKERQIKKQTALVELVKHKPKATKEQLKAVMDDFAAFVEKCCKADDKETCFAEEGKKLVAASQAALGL
Chain of Cytochrome P450 3A4 (P08684 whole entry): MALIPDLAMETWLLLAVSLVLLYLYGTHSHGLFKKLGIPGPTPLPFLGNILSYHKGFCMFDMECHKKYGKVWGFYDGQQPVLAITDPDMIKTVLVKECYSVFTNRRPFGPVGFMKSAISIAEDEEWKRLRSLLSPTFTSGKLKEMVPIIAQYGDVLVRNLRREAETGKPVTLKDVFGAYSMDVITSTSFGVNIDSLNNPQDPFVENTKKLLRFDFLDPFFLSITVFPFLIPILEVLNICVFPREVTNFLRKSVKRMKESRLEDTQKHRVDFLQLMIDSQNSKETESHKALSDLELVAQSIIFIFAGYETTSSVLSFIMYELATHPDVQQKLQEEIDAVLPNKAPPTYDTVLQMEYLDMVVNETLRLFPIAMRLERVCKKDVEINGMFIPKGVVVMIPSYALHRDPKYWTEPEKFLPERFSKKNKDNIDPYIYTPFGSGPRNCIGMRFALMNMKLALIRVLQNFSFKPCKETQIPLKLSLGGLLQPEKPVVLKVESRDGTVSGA
Chain of Voltage-gated inwardly rectifying potassium channel KCNH2 (Q12809 whole entry): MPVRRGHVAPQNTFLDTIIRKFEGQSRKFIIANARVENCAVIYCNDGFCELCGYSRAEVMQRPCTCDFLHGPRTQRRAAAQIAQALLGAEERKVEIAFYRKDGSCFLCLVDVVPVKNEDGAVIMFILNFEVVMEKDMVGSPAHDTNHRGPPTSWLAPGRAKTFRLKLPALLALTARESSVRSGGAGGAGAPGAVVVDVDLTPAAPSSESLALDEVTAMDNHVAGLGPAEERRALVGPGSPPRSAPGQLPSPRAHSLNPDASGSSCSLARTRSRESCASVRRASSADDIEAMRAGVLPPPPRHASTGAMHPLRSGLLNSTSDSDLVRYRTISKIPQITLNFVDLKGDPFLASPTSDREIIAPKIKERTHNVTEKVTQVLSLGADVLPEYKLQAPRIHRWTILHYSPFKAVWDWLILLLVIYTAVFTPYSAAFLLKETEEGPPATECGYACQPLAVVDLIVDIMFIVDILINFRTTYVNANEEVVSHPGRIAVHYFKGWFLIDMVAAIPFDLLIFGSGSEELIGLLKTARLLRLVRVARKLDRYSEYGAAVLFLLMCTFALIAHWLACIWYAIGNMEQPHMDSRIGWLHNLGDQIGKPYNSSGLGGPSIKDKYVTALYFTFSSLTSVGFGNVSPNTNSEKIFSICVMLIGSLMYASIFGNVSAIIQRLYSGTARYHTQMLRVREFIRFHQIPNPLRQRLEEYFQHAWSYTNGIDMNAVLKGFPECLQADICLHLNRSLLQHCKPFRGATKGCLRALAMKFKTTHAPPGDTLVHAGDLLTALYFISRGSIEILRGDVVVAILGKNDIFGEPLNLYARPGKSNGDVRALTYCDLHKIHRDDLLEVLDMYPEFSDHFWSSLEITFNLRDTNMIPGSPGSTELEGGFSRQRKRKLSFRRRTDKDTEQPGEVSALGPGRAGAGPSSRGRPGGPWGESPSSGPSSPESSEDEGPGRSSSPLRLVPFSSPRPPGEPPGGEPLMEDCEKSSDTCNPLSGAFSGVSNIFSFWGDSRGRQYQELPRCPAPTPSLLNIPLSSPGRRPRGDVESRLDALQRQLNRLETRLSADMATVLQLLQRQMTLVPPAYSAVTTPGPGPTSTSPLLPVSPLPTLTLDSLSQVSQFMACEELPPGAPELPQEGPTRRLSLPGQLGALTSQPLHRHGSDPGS
Chain of Cytochrome P450 2D6 (P10635 whole entry): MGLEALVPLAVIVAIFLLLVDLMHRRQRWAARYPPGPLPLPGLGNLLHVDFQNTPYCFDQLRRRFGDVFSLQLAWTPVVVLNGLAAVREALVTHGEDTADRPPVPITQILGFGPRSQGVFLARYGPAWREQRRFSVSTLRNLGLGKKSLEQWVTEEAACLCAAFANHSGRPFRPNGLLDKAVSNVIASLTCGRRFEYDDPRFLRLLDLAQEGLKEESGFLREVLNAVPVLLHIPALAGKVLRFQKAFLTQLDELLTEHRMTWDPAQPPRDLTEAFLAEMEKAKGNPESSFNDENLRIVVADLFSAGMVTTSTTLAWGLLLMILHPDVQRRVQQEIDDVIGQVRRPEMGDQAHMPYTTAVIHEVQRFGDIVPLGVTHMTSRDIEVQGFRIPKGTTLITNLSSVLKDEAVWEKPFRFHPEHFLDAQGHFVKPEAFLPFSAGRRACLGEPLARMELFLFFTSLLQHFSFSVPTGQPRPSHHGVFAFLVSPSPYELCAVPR
Chain of Cytochrome P450 2C19 (P33261 whole entry): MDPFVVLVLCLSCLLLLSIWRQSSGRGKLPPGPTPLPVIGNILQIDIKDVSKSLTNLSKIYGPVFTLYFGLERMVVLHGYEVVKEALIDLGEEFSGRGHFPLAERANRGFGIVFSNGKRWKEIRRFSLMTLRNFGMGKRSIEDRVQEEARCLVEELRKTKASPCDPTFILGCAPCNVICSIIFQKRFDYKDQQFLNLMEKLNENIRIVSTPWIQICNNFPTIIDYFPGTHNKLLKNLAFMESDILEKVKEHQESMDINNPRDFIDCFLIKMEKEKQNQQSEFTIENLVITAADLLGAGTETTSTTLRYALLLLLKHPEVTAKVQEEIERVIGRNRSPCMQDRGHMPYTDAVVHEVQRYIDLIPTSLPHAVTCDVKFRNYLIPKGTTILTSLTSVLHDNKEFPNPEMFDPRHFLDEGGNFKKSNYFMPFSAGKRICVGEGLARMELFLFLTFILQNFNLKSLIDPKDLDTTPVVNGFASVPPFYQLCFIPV
Chain of Cytochrome P450 2C9 (P11712 whole entry): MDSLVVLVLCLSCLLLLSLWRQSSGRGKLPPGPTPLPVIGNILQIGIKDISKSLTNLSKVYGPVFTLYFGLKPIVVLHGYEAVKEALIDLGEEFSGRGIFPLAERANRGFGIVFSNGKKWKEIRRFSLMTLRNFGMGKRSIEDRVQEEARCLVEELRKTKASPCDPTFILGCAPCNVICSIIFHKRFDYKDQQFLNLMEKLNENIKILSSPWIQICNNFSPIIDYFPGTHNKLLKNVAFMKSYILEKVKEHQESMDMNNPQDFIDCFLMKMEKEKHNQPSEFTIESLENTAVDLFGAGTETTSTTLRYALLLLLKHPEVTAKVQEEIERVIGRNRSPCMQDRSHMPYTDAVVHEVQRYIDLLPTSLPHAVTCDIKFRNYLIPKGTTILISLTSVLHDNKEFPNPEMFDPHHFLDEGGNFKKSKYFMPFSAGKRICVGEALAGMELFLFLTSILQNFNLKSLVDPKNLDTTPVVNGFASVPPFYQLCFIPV
Chain of C-C chemokine receptor type 5 (P51681 whole entry): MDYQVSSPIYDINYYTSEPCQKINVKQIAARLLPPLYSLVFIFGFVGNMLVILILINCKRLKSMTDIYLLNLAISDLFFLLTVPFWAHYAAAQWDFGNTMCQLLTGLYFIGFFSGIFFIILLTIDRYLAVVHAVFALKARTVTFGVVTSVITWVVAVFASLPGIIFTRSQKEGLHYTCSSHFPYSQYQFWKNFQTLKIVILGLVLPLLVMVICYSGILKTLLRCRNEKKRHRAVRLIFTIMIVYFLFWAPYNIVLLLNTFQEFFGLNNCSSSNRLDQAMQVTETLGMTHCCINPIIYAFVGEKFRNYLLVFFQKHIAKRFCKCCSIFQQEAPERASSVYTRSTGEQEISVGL

As usually defined, the logD is the decadic logarithm of the distribution of all forms, ionised or not, between an organic phase and buffer at a given pH. The term Ki denotes the equilibrium dissociation constant of an inhibitor or competing ligand from its target. In general, IC50 refers to the concentration that inhibits the measured activity by half. In general, clearance refers to the rate of elimination divided by the concentration. Read a low clearance as a low capacity for elimination. Usually inhibition stands for the change of the read-out against control, counted positive when it falls. The term half-life denotes the time in which the quantity being followed falls by half. A higher half-life goes with slow decline. Usually bioavailability stands for dose-corrected exposure relative to a reference, in per cent. Higher therefore signals good availability. By Vd is commonly meant the apparent volume that relates the amount in the body to the concentration in plasma or blood. As for `O=C(O)c1ccccc1Oc1ncc(Cl)cc1NS(=O)(=O)c1ccc(Cl)c(Cl)c1`, the logD in data set [1] worked out at 0.8. For the same molecule, the Ki in [2] is 0.00126 µM; in data set [3] it was 0.794 µM. Also, the IC50 was more than 31.6 µM in data set [4]; 39.8 µM in data set [5]; 100 µM in data set [8]; 100 µM in data set [14]; 0.251 µM in data set [16]; 21.4 µM in [17]. In data set [18], this molecule had an IC50 of 39.8 µM. In data set [6], this molecule returned a clearance of 0.71 mL/min/kg. The inhibition in data set [7] came out at 37%; in data set [12] it was 67%. Moreover, the half-life in data set [9] and in data set [10] was 4.5 h throughout. Further, the bioavailability in data set [11] turned out to be 97%. Moreover, the T1/2 in data set [13] came out at 4.67 h. In [15], this molecule displayed a Vd of 0.12 L/kg.
`O=S(=O)(Nc1cc(Cl)cnc1Oc1cccnc1)c1ccc(Cl)c(Cl)c1` showed a logD in [1] of 2.32. Moreover, the Ki in data set [2] is 0.02 µM. For the same molecule, the inhibition was determined as 5.4% in data set [7] and 36% in data set [12]. Also, the Activity in [19] is on record as more than 98%; in data set [20], more than 99.5%.
